Experimental data: ChEMBL document CHEMBL1125365, “Acyl-CoA:cholesterol O-acyl transferase (ACAT) inhibitors. 1. 2-(Alkylthio)-4,5-diphenyl-1H-imidazoles as potent inhibitors of ACAT” (J Med Chem, 1992)

Key:
[1] = target: T1, Sterol O-acyltransferase 1 (Rattus norvegicus) (UniProt O70536); experiment: Tested in vitro for acyl coenzyme A:cholesterol acyltransferase (ACAT) activity in rat liver microsome at a concentration of 1 micro g/mL; format: microsomes
T1 sequence (whole entry): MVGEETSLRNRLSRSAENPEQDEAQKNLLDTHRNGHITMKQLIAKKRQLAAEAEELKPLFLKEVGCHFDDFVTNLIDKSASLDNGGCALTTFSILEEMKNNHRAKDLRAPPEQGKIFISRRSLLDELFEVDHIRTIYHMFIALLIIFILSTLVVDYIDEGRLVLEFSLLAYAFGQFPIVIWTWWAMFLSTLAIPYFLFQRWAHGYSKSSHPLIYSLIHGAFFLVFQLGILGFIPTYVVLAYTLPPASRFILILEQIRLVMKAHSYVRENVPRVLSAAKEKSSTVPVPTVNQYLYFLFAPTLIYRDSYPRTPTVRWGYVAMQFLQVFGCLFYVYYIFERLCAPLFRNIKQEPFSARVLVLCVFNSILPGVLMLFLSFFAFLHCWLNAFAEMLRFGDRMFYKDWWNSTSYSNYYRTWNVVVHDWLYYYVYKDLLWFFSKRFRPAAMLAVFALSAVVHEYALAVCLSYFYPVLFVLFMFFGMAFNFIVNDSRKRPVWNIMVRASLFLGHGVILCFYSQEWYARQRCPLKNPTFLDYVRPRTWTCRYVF
In short: (§1)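 Enzyme source was hepatic microsomes from cholesterol-fed rats, 60 μg microsomal protein per reaction, with 90 μM radiolabeled oleoyl-CoA. Cholesterol ester formed was separated by TLC and quantified by scintillation counting. Compounds were tested at a single fixed concentration of 1 or 10 μg/mL, and results were given as percent inhibition of enzyme activity.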

[2] = target: T2, Sterol O-acyltransferase 1 (Rattus norvegicus, UniProt O70536); experiment: Inhibition of acyl coenzyme A:cholesterol acyltransferase (ACAT) activity in rat liver microsome; format: microsomes
T2 sequence (O70536 whole entry): T1 sequence (whole entry)
In short: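 The assay used rat hepatic microsomes from cholesterol-fed animals (60 μg protein) and 90 μM radiolabeled oleoyl-CoA. Cholesterol ester product was resolved by TLC and counted by scintillation. IC50 was the concentration inhibiting 50% of enzyme activity.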

Rattus norvegicus = experiment: Tested in vivo for anti-hypercholesterolaemic activity in male Sprague-Dawley rat.; format: functional
In short: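 Compound was given at 0.03% w/w in the diet (about 30 mg/kg/day). Basal-diet rats (n = 4) gave a baseline that was subtracted. Plasma cholesterol was measured enzymatically, and the result was expressed as percent change versus undosed controls.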

[3] = target: T1, Sterol O-acyltransferase 1 (Rattus norvegicus); experiment: In vitro acyl coenzyme A:cholesterol acyltransferase (ACAT) activity in rat liver microsome at a concentration of 10 micro g/mL; format: microsomes; in short: as §1

| Compound | inhibition [1] [%] | IC50 [2] [nM] | inhibition [3] [%] | Change (Rattus norvegicus) [%] |
| --- | --- | --- | --- | --- |
| c1ccc(-c2nc(SCC3OCCO3)[nH]c2-c2ccccc2)cc1 | 98 | 530 |  | -29 |
| C[C@@]1(O)CC(=O)OC(CSc2nc(-c3ccccc3)c[nH]2)C1 (some centres not stated) |  |  | 0 |  |
| Clc1cccc(-c2[nH]c(SCC3CCCCO3)nc2-c2ccccc2)c1 (configuration not stated) | 90 | 560 |  |  |
| C[C@@]1(O)CC(=O)OC(CSc2nc(-c3ccc(F)cc3)c(-c3ccc(F)cc3)[nH]2)C1 (some centres not stated) |  | 790 | 97 |  |
| c1ccc(-c2nc(SCC3OCCCO3)[nH]c2-c2ccccc2)cc1 |  | 180 | 97 | -10 |
| CC(O)(CC(=O)[O-])CC(O)CSc1nc(-c2ccccc2)c(-c2ccccc2)[nH]1.[Na+] (configuration not stated) |  |  | 66 | -33 |
| CCOC(CSc1nc(-c2ccccn2)c(-c2ccccn2)[nH]1)OCC |  |  | 15 |  |
| CC1=CC(=O)OC(CSc2nc(-c3ccccc3Cl)c(-c3ccccc3Cl)[nH]2)C1 (configuration not stated) |  | 1700 | 95 |  |
| CCOC(CSc1nc(-c2ccco2)c(-c2ccco2)[nH]1)OCC | 34 |  |  |  |
| COC(CSc1nc(-c2ccccc2)c(-c2ccccc2)[nH]1)OC |  | 580 | 99 |  |
| CC1=CC(=O)OC(CSc2nc(-c3ccc(C)cc3)c(-c3ccc(C)cc3)[nH]2)C1 (configuration not stated) |  | 280 | 97 |  |
| CCOC(CSc1nc(-c2ccccc2)c(-c2ccccc2)[nH]1)OCC |  | 250 | 99 | -37 |
| Clc1ccccc1-c1[nH]c(SCC2CCCCO2)nc1-c1ccccc1 (configuration not stated) | 76 |  |  |  |
| COc1ccc(-c2nc(S)[nH]c2-c2ccc(OC)cc2)cc1 |  |  | 42 |  |
| C[C@@]1(O)CC(=O)OC(CSc2nc(-c3ccccc3Cl)c(-c3ccccc3Cl)[nH]2)C1 (some centres not stated) |  | 140 | 99 |  |
| COc1cccc(-c2nc(SCC3C[C@](C)(O)CC(=O)O3)[nH]c2-c2cccc(OC)c2)c1 (some centres not stated) |  | 570 | 97 |  |
| c1ccc(-c2nc(SCCC3OCCCO3)[nH]c2-c2ccccc2)cc1 | 80 | 730 |  |  |
| O=C1CCCC(CSc2nc(-c3ccccc3)c(-c3ccccc3)[nH]2)O1 (configuration not stated) |  | 740 | 95 | 16 |
| CC(O)(CC(=O)OC(C)(C)C)CC(O)CSc1nc2c3ccccc3c3ccccc3c2[nH]1 (configuration not stated) | 41 |  |  |  |
| O=C(O)CCC(O)CSc1nc(-c2ccccc2)c(-c2ccccc2)[nH]1 (configuration not stated) |  |  | 76 |  |
| Clc1ccc(-c2[nH]c(SCC3CCCCO3)nc2-c2ccccc2)cc1 (configuration not stated) | 87 |  |  |  |

| Compound | inhibition [1] [%] | IC50 [2] [nM] | inhibition [3] [%] | Change (Rattus norvegicus) [%] |
| --- | --- | --- | --- | --- |
| CCOC(=O)CC(C)(O)CC(O)CSc1nc(-c2ccccc2)c(-c2ccccc2)[nH]1 (configuration not stated) | 91 | 280 |  |  |
| c1ccc(CSc2nc(-c3ccccc3)c(-c3ccccc3)[nH]2)cc1 | 90 | 290 |  |  |
| C[C@@]1(O)CC(=O)OC(CSc2nc(-c3ccc(Cl)cc3)c(-c3ccc(Cl)cc3)[nH]2)C1 (some centres not stated) |  | 180 | 98 | -11 |
| COc1ccccc1-c1nc(S)[nH]c1-c1ccccc1OC | 0 |  |  |  |
| CC1=CC(=O)OC(CSc2nc(-c3ccccc3)c(-c3ccccc3)[nH]2)C1 (configuration not stated) |  | 200 | 98 | 27 |
| C[C@@]1(O)CC(=O)OC(CSc2nc(-c3cccc(Cl)c3)c(-c3cccc(Cl)c3)[nH]2)C1 (some centres not stated) | 93 | 110 |  |  |
| Sc1nc(-c2ccccc2Cl)c(-c2ccccc2Cl)[nH]1 |  |  | 27 |  |
| CO[C@H]1O[C@H](CSc2nc(-c3ccccc3)c(-c3ccccc3)[nH]2)[C@@H](O)[C@H](O)[C@@H]1O | 52 |  |  |  |
| CC1=CC(=O)OC(CSc2nc(-c3ccc(Cl)cc3)c(-c3ccc(Cl)cc3)[nH]2)C1 (configuration not stated) | 77 |  |  |  |
| CO[C@H]1C[C@H](O)C[C@@H](CSc2nc(-c3ccccc3)c(-c3ccccc3)[nH]2)O1 | 92 | 90 |  |  |
| O=C1CCCC(CSc2nc(-c3ccccc3)c(-c3ccccc3)[nH]2)N1 (configuration not stated) | 86 | 610 |  |  |
| COc1ccc(-c2nc(SCC3C[C@](C)(O)CC(=O)O3)[nH]c2-c2ccc(OC)cc2)cc1 (some centres not stated) |  | 420 | 87 |  |
| O=C1CCC(CSc2nc(-c3ccccc3)c(-c3ccccc3)[nH]2)O1 (configuration not stated) |  |  | 78 |  |
| CC1=CC(=O)OC(CSc2nc(-c3ccc(F)cc3)c(-c3ccc(F)cc3)[nH]2)C1 (configuration not stated) |  | 610 | 96 |  |
| O=C(O)CCCCCSc1nc(-c2ccccc2Cl)c(-c2ccccc2Cl)[nH]1 |  |  | 20 |  |
| CCSc1nc(-c2ccccc2)c(-c2ccccc2)[nH]1 |  | 770 | 99 |  |
| CC(O)(CC(=O)OC(C)(C)C)CC(O)CSc1nc(-c2ccc(Cl)cc2)c(-c2ccc(Cl)cc2)[nH]1 (configuration not stated) |  | 250 | 97 | -53 |
| O=C1CCC(CSc2nc(-c3ccccc3)c(-c3ccccc3)[nH]2)N1 (configuration not stated) | 87 | 360 |  |  |
| COc1ccc(-c2nc(SCC3C[C@@](C)(O)CC(=O)O3)[nH]c2-c2ccc(OC)cc2)cc1 (some centres not stated) |  | 340 | 96 |  |
| CC1=CC(=O)OC(CSc2nc(-c3cccc(Cl)c3)c(-c3cccc(Cl)c3)[nH]2)C1 (configuration not stated) |  | 440 | 98 |  |

Second part, led by results:

| inhibition [1] [%] | IC50 [2] [nM] | inhibition [3] [%] | Compound | Change (Rattus norvegicus) [%] |
| --- | --- | --- | --- | --- |
| 94 | 100 |  | CC1(C)CC(=O)OC(CSc2nc(-c3ccccc3)c(-c3ccccc3)[nH]2)C1 (configuration not stated) | -17 |
|  | 170 | 98 | C[C@@]1(O)CC(=O)OC(CSc2nc(-c3ccccc3)c(-c3ccccc3)[nH]2)C1 (some centres not stated) | -105 |
|  | 170 | 99 | Cc1ccc(-c2nc(SC[C@H]3C[C@@](C)(O)CC(=O)O3)[nH]c2-c2ccc(C)cc2)cc1.Cc1ccc(-c2nc(SC[C@H]3C[C@](C)(O)CC(=O)O3)[nH]c2-c2ccc(C)cc2)cc1 |  |
| 90 | 230 |  | CC(C)c1ccc(-c2nc(SC[C@H]3C[C@@](C)(O)CC(=O)O3)[nH]c2-c2ccc(C(C)C)cc2)cc1.CC(C)c1ccc(-c2nc(SC[C@H]3C[C@](C)(O)CC(=O)O3)[nH]c2-c2ccc(C(C)C)cc2)cc1 |  |
| 12 |  |  | C[C@]1(O)CC(=O)OC(CSc2nc(-c3ccccc3)n(-c3ccccc3)n2)C1 (some centres not stated) |  |
|  | 140 | 98 | C[C@]1(O)CC(=O)OC(CSc2nc(-c3ccccc3)c(-c3ccccc3)[nH]2)C1 (some centres not stated) | -35 |
| 89 | 280 |  | CO[C@H]1C[C@@](C)(O)C[C@H](CSc2nc(-c3ccccc3)c(-c3ccccc3)[nH]2)O1 |  |
|  |  | 13 | C[C@@]1(O)CC(=O)O[C@@H](CSc2nc(-c3ccccc3)c(-c3ccccc3)o2)C1.C[C@]1(O)CC(=O)O[C@@H](CSc2nc(-c3ccccc3)c(-c3ccccc3)o2)C1 |  |
|  | 1000 | 95 | C[C@@]1(O)CC(=O)O[C@@H](CSc2nc(-c3ccc(C(F)(F)F)cc3)c(-c3ccc(C(F)(F)F)cc3)[nH]2)C1.C[C@]1(O)CC(=O)O[C@@H](CSc2nc(-c3ccc(C(F)(F)F)cc3)c(-c3ccc(C(F)(F)F)cc3)[nH]2)C1 |  |
| 89 | 910 |  | O=C1CC(O)CC(CSc2nc(-c3ccccc3)c(-c3ccccc3)[nH]2)O1 (configuration not stated) |  |
|  |  | 23 | C[C@@]1(O)CC(=O)O[C@@H](CS(=O)(=O)c2nc(-c3ccccc3)c(-c3ccccc3)[nH]2)C1 |  |
|  |  | 4 | C[C@@]1(O)CC(=O)O[C@@H](CSc2nc(-c3ccccc3)c(-c3ccccc3)s2)C1.C[C@]1(O)CC(=O)O[C@@H](CSc2nc(-c3ccccc3)c(-c3ccccc3)s2)C1 |  |
|  |  | 32 | C[C@@]1(O)CC(=O)O[C@@H](CSc2nc(-c3ccccc3)c(-c3ccccc3)n2-c2ccccc2)C1.C[C@]1(O)CC(=O)O[C@@H](CSc2nc(-c3ccccc3)c(-c3ccccc3)n2-c2ccccc2)C1 |  |
| 94 | 160 |  | C[C@@]1(O)CC(O)O[C@@H](CSc2nc(-c3ccccc3)c(-c3ccccc3)[nH]2)C1 (some centres not stated) |  |
|  | 2600 | 90 | Cn1c(SC[C@H]2C[C@@](C)(O)CC(=O)O2)nc(-c2ccccc2)c1-c1ccccc1.Cn1c(SC[C@H]2C[C@](C)(O)CC(=O)O2)nc(-c2ccccc2)c1-c1ccccc1 |  |
| 29 |  |  | COc1ccccc1-c1nc(SC[C@H]2C[C@@](C)(O)CC(=O)O2)[nH]c1-c1ccccc1OC.COc1ccccc1-c1nc(SC[C@H]2C[C@](C)(O)CC(=O)O2)[nH]c1-c1ccccc1OC |  |
| 32 |  |  | CC(C)(C)c1ccc(-c2nc(SC[C@H]3C[C@@](C)(O)CC(=O)O3)[nH]c2-c2ccc(C(C)(C)C)cc2)cc1.CC(C)(C)c1ccc(-c2nc(SC[C@H]3C[C@](C)(O)CC(=O)O3)[nH]c2-c2ccc(C(C)(C)C)cc2)cc1 |  |
| 93 | 82 |  | CO[C@@H]1C[C@@](C)(O)C[C@H](CSc2nc(-c3ccccc3)c(-c3ccccc3)[nH]2)O1 |  |
